Source: ChEMBL document CHEMBL3351563, “Discovery of 2-[2-(5-nitrofuran-2-yl)vinyl]quinoline derivatives as a novel type of antimetastatic agents” (Bioorg Med Chem, 2015)
The source made the active and inactive calls. The rule behind the calls is not given here.

Columns and labels:
[1] = Antiproliferative activity against human H1299 cells by XTT assay; assay type: functional, cell-based; conditions: NCI-H1299
Outline: (§1)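 Cells (5 × 10³/well) exposed to compound for 72 h in medium with 10% FBS, medium changed and cells incubated another day. Percent of control growth from mean absorbance (n = 3).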

MDA-MB-231 = assay: Antiproliferative activity against human MDA-MB-231 cells by XTT assay; assay type: functional, cell-based; outline: as §1
MRC5 = assay: Antiproliferative activity against human MRC5 cells by XTT assay; assay type: cell-based; outline: as §1
MCF7 = assay: Antiproliferative activity against human MCF7 cells by XTT assay; assay type: functional, cell-based; outline: as §1
A549 = assay: Antiproliferative activity against human A549 cells by XTT assay; assay type: functional, cell-based; outline: as §1
[2] = target: 72 kDa type IV collagenase (Homo sapiens) (UniProt P08253); assay: Residual MMP2 activity in human H1299 cells at 2 uM after 24 hrs by gelatin zymography
Sequence of 72 kDa type IV collagenase (Homo sapiens) (P08253 110-660 limits assumed): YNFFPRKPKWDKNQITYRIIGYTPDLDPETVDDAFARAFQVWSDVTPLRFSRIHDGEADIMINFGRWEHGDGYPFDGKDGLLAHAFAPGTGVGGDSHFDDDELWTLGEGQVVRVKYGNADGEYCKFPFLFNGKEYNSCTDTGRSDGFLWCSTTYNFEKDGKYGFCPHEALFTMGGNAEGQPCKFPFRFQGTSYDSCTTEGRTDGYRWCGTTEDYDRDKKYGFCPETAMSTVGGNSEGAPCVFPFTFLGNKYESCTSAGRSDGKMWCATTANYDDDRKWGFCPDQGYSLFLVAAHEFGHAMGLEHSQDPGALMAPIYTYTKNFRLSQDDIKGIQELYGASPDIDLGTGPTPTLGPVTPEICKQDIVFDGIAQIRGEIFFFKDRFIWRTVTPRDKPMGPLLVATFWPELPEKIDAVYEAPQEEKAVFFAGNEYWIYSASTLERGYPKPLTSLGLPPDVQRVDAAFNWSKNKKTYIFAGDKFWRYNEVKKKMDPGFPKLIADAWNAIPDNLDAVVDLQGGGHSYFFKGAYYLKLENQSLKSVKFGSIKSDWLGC

[3] = target: 72 kDa type IV collagenase (Homo sapiens) (UniProt P08253); assay: Inhibition of MMP2 activity in human H1299 cells after 24 hrs by gelatin zymography; assay type: cell-based
Outline: (§2)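 3 × 10⁵ H1299 cells cultured 24 h with compound. Conditioned medium run on 10% SDS-PAGE with 1% gelatin, gel incubated overnight at 37 °C in 40 mM Tris-HCl pH 8.0, 10 mM CaCl₂, 0.02% NaN₃, then Coomassie-stained and destained. Bands quantified versus vehicle; n = 3.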

[4] = target: MAP kinase p38 (Homo sapiens) (UniProt O15264+Q15759+Q16539+P53778); assay: Increase in p38 phosphorylation in human H1299 cells at 1 to 5 uM after 24 hrs by Western blotting method; assay type: cell-based
Outline: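 H1299 cells given vehicle or 0.2, 0.5, 1, 2 and 5 µM compound. Lysate proteins probed with primary and secondary antibodies after 5% milk blocking, ECL chemiluminescence detection. β-actin as internal control; each blot representative of three independent experiments.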

[5] = target: Matrix metalloproteinase-9 (Homo sapiens) (UniProt P14780); assay: Inhibition of MMP9 activity in human H1299 cells at 1 uM after 24 hrs by gelatin zymography; values are per cent of control
Sequence of Matrix metalloproteinase-9 (Homo sapiens) (P14780 whole entry): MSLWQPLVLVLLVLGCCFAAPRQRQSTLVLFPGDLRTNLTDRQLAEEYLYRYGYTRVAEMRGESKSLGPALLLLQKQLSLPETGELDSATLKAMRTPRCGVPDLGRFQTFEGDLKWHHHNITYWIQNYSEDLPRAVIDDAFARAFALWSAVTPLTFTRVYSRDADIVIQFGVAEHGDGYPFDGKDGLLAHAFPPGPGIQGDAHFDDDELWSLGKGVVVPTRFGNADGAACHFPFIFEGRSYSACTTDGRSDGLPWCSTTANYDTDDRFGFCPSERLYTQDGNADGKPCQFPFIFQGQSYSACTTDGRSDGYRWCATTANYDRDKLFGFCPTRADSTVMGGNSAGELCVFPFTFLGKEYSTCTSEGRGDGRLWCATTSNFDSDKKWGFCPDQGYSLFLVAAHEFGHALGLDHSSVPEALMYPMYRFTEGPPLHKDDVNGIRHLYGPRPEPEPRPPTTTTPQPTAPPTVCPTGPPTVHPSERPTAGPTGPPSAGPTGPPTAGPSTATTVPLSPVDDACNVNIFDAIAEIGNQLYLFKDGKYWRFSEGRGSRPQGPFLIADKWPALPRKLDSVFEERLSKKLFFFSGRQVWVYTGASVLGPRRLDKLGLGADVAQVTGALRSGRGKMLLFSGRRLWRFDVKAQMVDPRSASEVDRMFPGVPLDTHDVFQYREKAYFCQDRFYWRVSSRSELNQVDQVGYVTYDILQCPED

[6] = target: 72 kDa type IV collagenase (Homo sapiens) (UniProt P08253); assay: Residual MMP2 activity in human H1299 cells at 5 uM after 24 hrs by gelatin zymography
[7] = target: Matrix metalloproteinase-9 (Homo sapiens) (UniProt P14780); assay: Inhibition of MMP9 activity in human H1299 cells after 24 hrs by gelatin zymography; assay type: cell-based; outline: as §2
[8] = target: Matrix metalloproteinase-9 (Homo sapiens) (UniProt P14780); assay: Inhibition of MMP9 activity in human H1299 cells at 2 uM after 24 hrs by gelatin zymography; values are per cent of control
[9] = target: 72 kDa type IV collagenase (Homo sapiens) (UniProt P08253); assay: Residual MMP2 activity in human H1299 cells at 1 uM after 24 hrs by gelatin zymography

IC50 (MDA-MB-231) [nM]	IC50 (MCF7) [nM]	IC50 (A549) [nM]	residual activity [2] [%]	inhibition [3]	Activity [4]	residual activity [5] [%]	residual activity [6] [%]	inhibition [7]	residual activity [8] [%]	residual activity [9] [%]	SMILES	IC50 [1] [nM]	IC50 (MRC5) [nM]
52100	39600	71100	–	–	–	–	–	–	–	–	COc1ccc2c(c1)C(=O)c1c-2c(C)nc2ccc(F)cc12	31600	43200
–	–	–	63.7	Dose-dependent effect	Active	63.9	56.3	Dose-dependent effect	31.5	75.5	COc1ccc(-c2cc3cc(OC)ccc3nc2/C=C/c2ccc([N+](=O)[O-])o2)cc1	–	–
93	580	740	–	–	–	–	–	–	–	–	COc1ccc2c(c1)C(=O)c1c-2c(/C=C/c2ccc([N+](=O)[O-])o2)nc2ccc(F)cc12	460	800
42000	32600	61600	–	–	–	–	–	–	–	–	COc1ccc2c(c1)C(=O)c1c-2c(C)nc2ccccc12	21400	65400
91	650	80	–	–	–	–	–	–	–	–	COc1cccc2c1C(=O)c1c(O)c3c(c(O)c1C2=O)C[C@@](O)(C(C)=O)C[C@@H]3O[C@H]1C[C@H](N)[C@H](O)[C@H](C)O1 [DAUNORUBICIN]	96	78

Second part, the compound before the results:

SMILES	IC50 (MDA-MB-231) [nM]	IC50 (MCF7) [nM]	IC50 (A549) [nM]	residual activity [2] [%]	inhibition [3]	Activity [4]	residual activity [5] [%]	residual activity [6] [%]	inhibition [7]	residual activity [8] [%]	residual activity [9] [%]	IC50 [1] [nM]	IC50 (MRC5) [nM]
COc1ccc2c(c1)C(=O)c1c-2c(/C=C/c2ccc([N+](=O)[O-])o2)nc2ccc(OC)cc12	930	870	1320	–	–	–	–	–	–	–	–	890	6070
COc1ccc2c(c1)C(=O)c1c-2c(/C=C/c2ccc([N+](=O)[O-])o2)nc2ccccc12	95	620	70	–	–	–	–	–	–	–	–	80	93
COc1ccc2c(c1)C(=O)c1c-2c(C)nc2ccc(OC)cc12	62300	42000	75900	–	–	–	–	–	–	–	–	33700	78400
